Measured values: paper PMC2900633 (Bioorganic & medicinal chemistry, 2008)

Tests used:
[1] = system: Jurkat, PC3 and LNCaP cells; test: MTT assay, statements over all three cell lines; assay type: cell-based
[2] = system: LNCaP cells; test: MTT assay, LNCaP cells; assay type: cell-based; details: 24 h, ±10 μM
[3] = system: PC3 cells; test: Endogenous PS exposure, Annexin V-FITC flow cytometry; assay type: cell-based; details: scramblase 100 μM, 37°C, 2 hours, background value 2 %
In short: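 PC3 cells were grown in Ham's F-12K with 10% FBS at 37°C, 5% CO2. At 90% confluency they were PBS-washed, trypsinised and resuspended in TES buffer at 1 × 10^5 cells/mL. Test compound (100 μM, from DMSO stock) was added for 2 h at 37°C. Cells were then stained in binding buffer with Annexin V-FITC plus 7AAD (500 ng/mL) for 15 min at 37°C. Flow cytometry excluded 7AAD-positive cells. Three independent experiments were run.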

[4] = system: erythrocytes; details: raised from 1 %, previous work, ref 8f; cited from earlier work

SMILES	LD50 (effect on mitochondrial reductase activity) [1] [µM]	LD50, LNCaP cells [2] [µM]	fraction of Annexin-stained cells [3] [%]	fraction of Annexin-stained cells, erythrocytes [4] [%]
Cc1ccc(S(=O)(=O)NCCN(CCNCc2ccccc2)CCNS(=O)(=O)c2ccc(C)cc2)cc1 [scramblase 16]	> 15	40	–	–
Cc1ccc(S(=O)(=O)NCCN(CCNC(=S)Nc2ccc(Cl)cc2)CCNS(=O)(=O)c2ccc(C)cc2)cc1 [scramblase 14]	> 15	15	–	–
Cc1ccc(S(=O)(=O)NCCN(CCNC(=O)[C@H](N)Cc2ccccc2)CCNS(=O)(=O)c2ccc(C)cc2)cc1.Cl [scramblase 15]	> 15	40	–	–
Cc1ccc(S(=O)(=O)NCCN(CCNC(=O)Nc2ccc(C(C)C)cc2)CCNS(=O)(=O)c2ccc(C)cc2)cc1 [scramblase 9]	–	–	< 5	–
Cc1ccc(S(=O)(=O)NCCN(CCNC(=O)Nc2ccc([N+](=O)[O-])cc2)CCNS(=O)(=O)c2ccc(C)cc2)cc1 [scramblase 2]	–	–	< 5	34
Cc1ccc(S(=O)(=O)NCCN(CCNC(=O)Nc2ccc(C(F)(F)F)cc2)CCNS(=O)(=O)c2ccc(C)cc2)cc1 [scramblase 5]	–	–	10	–
